SENP8 block-1 = inhibitors of human SENP8 protease | Q96LD8 | purified SENP8, Z-RLRGG-aminoluciferin cleavage, luminescence | inhibition, % at 10 µM | 330,000 tested, 1.2% active | AID 2540; in the data active = inhibition above about 50%
SENP7 inh = inhibitors of human SENP7 protease. recombinant SENP7, Z-RLRGG-aminoluciferin luminescence, 40 min. AID 434973. 330,000 tested, 1.5% active. inhibition, % at 5 µM. Q9BQF6;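 active = inhibition above about 50% at the single test dose, limit read from the data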
UBC13 polyUb = blocks human UBC13 polyubiquitin chain formation. inhibition, % at 20 µM. TR-FRET. 330,000 tested, 0.47% active. P61088; in the data active = inhibition above about 45%, passing the limit was not always enough
SENP6 block = inhibitors of human SENP6 protease. Q9GZR1. Recombinant SENP6 catalytic domain, aminoluciferin luminescence. inhibition, % at 10 µM. 330,000 tested, 1.8% active;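 active = inhibition above about 50% at the single tested dose, limit read from the data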
Target sequence (Q9GZR1 628-1112 limits assumed): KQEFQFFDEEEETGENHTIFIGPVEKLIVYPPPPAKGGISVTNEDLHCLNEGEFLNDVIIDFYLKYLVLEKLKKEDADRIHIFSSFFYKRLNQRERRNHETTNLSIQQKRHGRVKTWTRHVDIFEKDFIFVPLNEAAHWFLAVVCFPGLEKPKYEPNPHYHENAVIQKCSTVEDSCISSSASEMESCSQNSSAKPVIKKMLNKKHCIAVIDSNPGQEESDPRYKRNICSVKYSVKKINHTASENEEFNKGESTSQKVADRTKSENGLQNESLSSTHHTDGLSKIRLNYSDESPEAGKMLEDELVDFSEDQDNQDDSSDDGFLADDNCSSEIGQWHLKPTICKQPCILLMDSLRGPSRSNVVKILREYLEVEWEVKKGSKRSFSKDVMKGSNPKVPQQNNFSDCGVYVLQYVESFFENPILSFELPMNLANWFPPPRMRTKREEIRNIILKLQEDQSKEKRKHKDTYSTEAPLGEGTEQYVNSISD
Apaf1 inhib = human Apaf-1 inhibition | inhibition, % at 20 µM | 330,000 tested, 0.71% active | O14727 | reconstituted apoptosome caspase-3 activity, DEVD-Rh110 fluorescence; active = inhibition of at least 40% at 20 µM
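System – cell-free apoptosome with Apaf-1, procaspase-3 and caspase-9 · Buffer or medium – pH 7.5 Hepes buffer with CHAPS, BSA, DTT · Also added – cytochrome c with DEVD-Rh110 · Times – 30 min compound preincubation, 50 min activation, room temperature · Technique – Rh110 fluorescence intensity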
SENP8 block-2 = inhibitors of human SENP8 protease. Q96LD8. recombinant SENP8, Nedd8 substrate fluorescence. inhibition, % at 20 µM. 360,000 tested, 0.64% active. AID 602440; in the data active = inhibition mostly above about 40%, no sharp cut-off; inactive = mostly below about 27%
SENP8 confirm = confirmation of human SENP8 protease inhibitors | shares compounds with SENP7 inh | Recombinant SENP8, Z-RLRGG-aminoluciferin luminescence, 60 min | inhibition, % at 12.5 µM | 6,200 tested, 40% active;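 active = mean inhibition across replicates above about 50%, limit read from the data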
SENP6 confirm = confirmation of human SENP6 protease inhibitors; shares compounds with SENP7 inh; recombinant SENP6, Z-RLRGG-aminoluciferin luminescence; inhibition, % at 12.5 µM; 6,200 tested, 58% active; AID 488915
SENP7 conf = confirmation of human SENP7 protease inhibitors | shares compounds with SENP7 inh | inhibition, % at 12.5 µM | 6,200 tested, 69% active | recombinant SENP7, Z-RLRGG-aminoluciferin luminescence, 40 min
Casp3 select = selectivity test for SENP inhibitors: human caspase-3 inhibition. shares compounds with SENP7 inh. purified caspase-3, Z-DEVD-aminoluciferin luminescence, 60 min. inhibition, % at 12.5 µM. 6,200 tested, 60% active. AID 488918;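 active = mean inhibition above about 50%, limit read from the data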
SENP luc ctr = luminescence interference (SENP counter-screen); shares compounds with SENP7 inh; Pre-incubated SENP8/Z-RLRGG-aminoluciferin, luciferase luminescence interference; inhibition, % at 12.5 µM; 6,200 tested, 39% active;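 active = mean inhibition above about 50% when retested at one dose, limit read from the data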
Of the large screens only hits and unclear results are named; the others gave an inactive call (follow-up assays come after a bar, where shown). Sampled rows, rich in hits. Any-hit rate of the full collection: about 3%.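 Rule for the calls, unless noted: active = mean inhibition above about 50% in the one-dose retest (limit read from the data); inactive = the rest.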

CCn1c(O)c(C=Nc2ccccc2)sc1=S	SENP8 block-1 68.8, SENP7 inh 69.7, SENP6 block 80.8 (no result: SENP8 block-2) | SENP8 confirm inactive | SENP6 confirm 50.9 | SENP7 conf 95.5 | Casp3 select 60.9 | SENP luc ctr inactive
COC(=O)c1sccc1N/N=C/c1ccc(OC)c(OC)c1OC	none
Fc1cccc(/C=N/Nc2nccnc2Cl)c1	SENP8 block-1 93, SENP7 inh 99, SENP6 block 97 | SENP8 confirm 96 | SENP6 confirm 96 | SENP7 conf 102 | Casp3 select 98 | SENP luc ctr 96
Cc1[nH]n(-c2ccc([N+](=O)[O-])cc2)c(=O)c1C=NCCN1CCN(C(=O)C(C)C)CC1	SENP8 block-1 62, SENP7 inh 78, SENP6 block 85 | SENP8 confirm inactive | SENP6 confirm inactive | SENP7 conf inactive | Casp3 select inactive | SENP luc ctr inactive
CCn1c(CNc2ccc(OC)cc2)nnc1SCC(=O)N1CCCc2ccccc21	none
CC1=NN(c2cccc(C(=O)O)c2)C(=O)/C1=C\C=C\c1ccco1	none
COc1cccc(NC(=S)NC(=O)Cc2ccccc2)c1	none
CC(C)(C)S(=O)N1Cc2cc(=O)n(Cc3ccccc3)c(CCO)c2[C@@H]1CCO (some centres undefined)	none (no result: SENP8 block-1, SENP7 inh, UBC13 polyUb, SENP6 block, Apaf1 inhib)
COc1ccc(C(=O)Nc2nc3ccccc3s2)c(OC)c1	SENP8 block-1 98, SENP7 inh 101, SENP6 block 97 | SENP8 confirm 88 | SENP6 confirm 100 | SENP7 conf 103 | Casp3 select 98 | SENP luc ctr inactive
CN(C1=C(NC(=O)c2ccccc2)C(=O)c2ccccc2C1=O)C1CCS(=O)(=O)C1 (centres undefined)	SENP8 block-1 60.0, SENP7 inh 53.0, SENP6 block 95.0, Apaf1 inhib 88.2, SENP8 block-2 63.8 | SENP8 confirm 69.9 | SENP6 confirm 86.8 | SENP7 conf 57.3 | Casp3 select 75.2 | SENP luc ctr inactive
O=C(Nc1ccc2c(c1)OCO2)c1ccc(Br)s1	SENP8 block-1 60, SENP7 inh 78, SENP6 block 74 | SENP8 confirm 72 | SENP6 confirm 67 | SENP7 conf 92 | Casp3 select 65 | SENP luc ctr 71
COC(=O)C1=C(C)NC(C)=C(C(=O)OC)C1c1ccc(-c2cccc(Cl)c2Cl)o1	none
CCOc1cccc(C(=O)Nc2ccc(NC(=O)c3ccccc3)c(C)c2)c1	SENP8 block-1 77, SENP7 inh 78, SENP6 block 78 | SENP8 confirm inactive | SENP6 confirm inactive | SENP7 conf inactive | Casp3 select 86 | SENP luc ctr inactive
OC(COC(c1ccccc1)c1ccccc1)CN1CCN(c2cccc(Cl)c2)CC1 (centres undefined)	SENP6 block 101 | SENP8 confirm inactive | SENP6 confirm inactive | SENP7 conf inactive | Casp3 select inactive | SENP luc ctr inactive
Cc1ccc(F)c(NC(=S)Nc2cccc3ccccc23)c1	SENP8 block-1 83.5, SENP6 block 87.7, Apaf1 inhib 78.2 | SENP8 confirm inactive | SENP6 confirm inactive | SENP7 conf inactive | Casp3 select inactive | SENP luc ctr inactive
COc1ccc(-c2ccc3nncn3c2)cn1	none (no result: SENP8 block-1, SENP7 inh, UBC13 polyUb, SENP6 block, Apaf1 inhib)
CN1CCN(c2ccc(Cl)cc2NC(=O)CN2C(=O)NC(C)(c3ccccc3)C2=O)CC1 (centres undefined)	none
Cc1nc(N(C)C2CCCCC2)c2nnn(Cc3ccc(F)cc3)c2n1	none (no result: SENP8 block-1, SENP7 inh, UBC13 polyUb, SENP6 block, Apaf1 inhib)
Cc1cc(C)c(NC(=O)C2CCCCN2C)c(C)c1 (centres undefined)	SENP7 inh 80 | SENP8 confirm inactive | SENP6 confirm inactive | SENP7 conf inactive | Casp3 select inactive | SENP luc ctr inactive
COc1ccc(-c2c(C(=O)c3ccc(Br)cc3)[nH]c(N)c2C(=O)c2ccccc2)cc1OC	none (no result: SENP8 block-1, SENP7 inh, UBC13 polyUb, SENP6 block, Apaf1 inhib)
CCCC[n+]1ccn(-c2nc3ccccc3nc2[N-]S(=O)(=O)c2ccccc2)c1	none
O=[N+]([O-])c1ccc(O)c(/C=N/Nc2ncnc3c2cnn3-c2ccccc2)c1	SENP8 block-1 92.7, SENP7 inh 93.4, SENP6 block 90.5 | SENP8 confirm 87.4 | SENP6 confirm 90.7 | SENP7 conf 100.3 | Casp3 select inactive | SENP luc ctr inactive

Screening results as filed in PubChem BioAssay.
